Measurements taken from ChEMBL document CHEMBL1770150, “Synthesis, biological evaluation and molecular modeling studies of quinolonyl diketo acid derivatives: new structural insight into the HIV-1 integrase inhibition” (Eur J Med Chem, 2011).

Key:
[1] = molecular target: T1, Human immunodeficiency virus type 1 integrase (Human immunodeficiency virus 1, UniProt Q7ZJM1); experiment: Inhibition of HIV1 integrase strand transfer activity after 1 hr by gel based assay in presence of magnesium
Summary of the method: (§1)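 Buffer was 20 mM HEPES pH 7.5, 1 mM DTT, 10 mM MgCl2 and 10% DMSO, for 1 h at 37 °C. DNA was precipitated, phenol/chloroform-extracted and analysed on gel. IC50 was fitted from percent inhibition versus concentration, from duplicate experiments.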

[2] = Selectivity index, ratio of CC50 for human TZM-bl cells to EC50 for HIV1 NL4-3; format: toxicity, cell-based; conditions: read-out: Ratio CC50/EC50
Summary of the method: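 Index was calculated as CC50/EC50, both determined in TZM-bl cells (WST-1 viability over 3 days; NL4-3 infection with β-galactosidase read-out).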

[3] = test system: Human immunodeficiency virus 1; experiment: Antiviral activity against HIV1 NL4-3 infected in human TZM-bl cells assessed as inhibition of Tat protein-induced transactivation after 48 hrs by beta galactosidase assay; format: functional, organism-based; conditions: Human immunodeficiency virus 1, NL4-3, TZM-bl
Summary of the method: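 TZM-bl cells were grown in DMEM at 37 °C with 5% CO2 and plated at 5000 cells/well. After 48 h the medium was replaced with compound dilutions (0.00128 to 4). Cells were infected with NL4-3 (100 ng p24) 4 h later. At 48 h post-infection, cells were lysed in PBS with 0.1% NP-40 and 5 mM MgCl2. β-galactosidase was read with chlorophenol red-galactopyranoside. EC50 came from dose-response curves.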

[4] = Cytotoxicity against human TZM-bl cells assessed as cell viability after 3 days by WST-1 assay; format: cell-based
Summary of the method: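 TZM-bl cells were seeded at 5000/well, and compound dilutions (100 to 0.032) were added 2 h later. Cells and compound were held 3 days at 37 °C in growth medium. Viability was measured by WST-1 cleavage, absorbance at […]. Cytotoxicity is the percent reduction in viable cells relative to drug-free control cultures.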

[5] = molecular target: T1, Human immunodeficiency virus type 1 integrase; experiment: Inhibition of HIV1 integrase 3' processing activity after 1 hr by gel based assay in presence of magnesium; summary of the method: as §1

T1 sequence (Q7ZJM1 whole entry): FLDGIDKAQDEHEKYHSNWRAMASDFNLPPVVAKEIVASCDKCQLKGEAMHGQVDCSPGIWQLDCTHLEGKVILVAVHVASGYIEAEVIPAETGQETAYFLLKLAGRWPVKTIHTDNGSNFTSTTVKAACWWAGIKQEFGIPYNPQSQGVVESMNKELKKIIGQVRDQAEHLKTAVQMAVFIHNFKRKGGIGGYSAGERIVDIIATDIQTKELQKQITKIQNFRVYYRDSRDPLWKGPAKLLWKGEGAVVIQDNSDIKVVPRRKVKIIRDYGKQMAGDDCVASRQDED

SMILES | IC50 [1] [µM] | EC50 [3] [µM] | IC50 [5] [µM] | selectivity ratio [2] | CC50 at 72 h [4] [µM]
O=C(O)/C(O)=C/C(=O)c1cn(Cc2ccc(F)cc2)c2ccc(Br)cc2c1=O | 0.03 | 4 | 1.6 | 250 | > 1000
O=C(O)/C=C/c1ccc2c(c1)c(=O)c(C(=O)/C=C(\O)C(=O)O)cn2Cc1ccc(F)cc1 | 0.03 | 5 | 8 | 200 | > 1000
CCOC(=O)/C=C/c1ccc2c(c1)c(=O)c(C(=O)/C=C(\O)C(=O)OCC)cn2Cc1ccc(F)cc1 | > 300 | > 140 | > 300 | 7 | > 1000

Further lines, with some results ahead:

IC50 [1] [µM] | EC50 [3] [µM] | IC50 [5] [µM] | SMILES | selectivity ratio [2] | CC50 at 72 h [4] [µM]
> 300 | 13 | > 300 | CCOC(=O)/C(O)=C/C(=O)c1cn(Cc2ccc(F)cc2)c2ccc(OCc3ccc(F)cc3)cc2c1=O | 77 | > 1000
0.05 | 1 | 3 | O=C(O)/C(O)=C/C(=O)c1cn(Cc2ccc(F)cc2)c2ccc(OCc3ccc(F)cc3)cc2c1=O | 1000 | > 1000
